Assay results reported in ChEMBL document CHEMBL3352443, “Synthesis of new heterocyclic lupeol derivatives as nitric oxide and pro-inflammatory cytokine inhibitors” (Bioorg Med Chem Lett, 2014).

Tests used:
[1] = Cytotoxicity against mouse RAW264.7 cells assessed as cell viability at IC50 by MTT assay relative to control; type: cell-based; conditions: read-out: Activity
[2] = Antiinflammatory activity in mouse J774A1 cells assessed as inhibition of LPS-induced NO production incubated for 1 hr prior to LPS challenge measured after 24 hrs by Griess method; type: functional, cell-based; conditions: J774.A1
Summary of the method: (§1)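 NO release was measured in LPS-stimulated macrophages, and IC50 values were derived from it. Data are mean ± SD of three separate experiments, each run in triplicate.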

[3] = Cytotoxicity against mouse J774A1 cells assessed as cell viability at IC50 by MTT assay relative to control; type: cell-based, J774.A1; conditions: read-out: Activity
RAW264.7 [4] = test: Antiinflammatory activity in mouse RAW264.7 cells assessed as inhibition of LPS-induced NO production incubated for 1 hr prior to LPS challenge measured after 24 hrs by Griess method; type: functional, cell-based; summary of the method: as §1
RAW264.7 [5] = test: Antiinflammatory activity in mouse RAW264.7 cells assessed as inhibition of LPS-induced TNF-alpha production at 20 ug/ml incubated for 1 hr prior to LPS challenge measured after 6 hrs by sandwich ELISA relative to control; type: functional
Summary of the method: (§2)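 Compounds were tested at 20 µg/mL on LPS-stimulated cells. TNF-α and IL-1β released into the medium were quantified with an ELISA kit following the kit protocol and expressed as % inhibition. Data are mean ± SD of three separate experiments, each run in triplicate.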

[6] = Antiinflammatory activity in mouse J774A1 cells assessed as inhibition of LPS-induced TNF-alpha production at 20 ug/ml incubated for 1 hr prior to LPS challenge measured after 6 hrs by sandwich ELISA relative to control; type: functional; conditions: J774.A1; summary of the method: as §2
[7] = Antiinflammatory activity in mouse J774A1 cells assessed as inhibition of LPS-induced IL-1beta production at 20 ug/ml incubated for 1 hr prior to LPS challenge measured after 12 hrs by sandwich ELISA relative to control; type: functional; conditions: J774.A1; summary of the method: as §2
RAW264.7 [8] = test: Antiinflammatory activity in mouse RAW264.7 cells assessed as inhibition of LPS-induced IL-1beta production at 20 ug/ml incubated for 1 hr prior to LPS challenge measured after 12 hrs by sandwich ELISA relative to control; type: functional; summary of the method: as §2

With C=C(C)[C@@H]1CC[C@]2(C)CC[C@]3(C)[C@H](CC[C@@H]4[C@@]5(C)CC/C(=N\O)C(C)(C)[C@@H]5CC[C@]43C)[C@@H]12 the viability [1] was 95.7%, the IC50 [2] was 44.6 µM and the viability [3] was 93.6%. It also gave an IC50 (RAW264.7 [4]) of 46 µM.

C=C(C=O)[C@@H]1CC[C@]2(C)CC[C@]3(C)[C@H](CC[C@@H]4[C@@]5(C)CC[C@H](O)C(C)(C)[C@@H]5CC[C@]43C)[C@@H]12 gave a viability [1] of 95.2%, an IC50 [2] of 37 µM and a viability [3] of 92.1%. For the same compound, the IC50 (RAW264.7 [4]) was 42.9 µM.

C=C(C)[C@@H]1CC[C@]2(C)CC[C@]3(C)[C@H](CC[C@@H]4[C@@]5(C)CC[C@H](OC(=O)CC(C)(C)C(=O)O)C(C)(C)[C@@H]5CC[C@]43C)[C@@H]12 gave a viability [1] of 87.6%, an IC50 [2] of 42.6 µM and a viability [3] of 83.6%. The IC50 (RAW264.7 [4]) was 39.2 µM.

C=C(C)[C@@H]1CC[C@]2(C)CC[C@]3(C)[C@H](CC[C@@H]4[C@@]5(C)CC[C@H](N(O)c6ccccc6)C(C)(C)[C@@H]5CC[C@]43C)[C@@H]12 showed a viability [1] of 79.3%, an IC50 [2] of 47.7 µM and a viability [3] of 82.5%. For the same compound, the IC50 (RAW264.7 [4]) was 48.7 µM.

For C=C(C)[C@@H]1CC[C@]2(C)CC[C@]3(C)[C@H](CC[C@@H]4[C@@]5(C)CC[C@H](OC(=O)CCC(=O)O)C(C)(C)[C@@H]5CC[C@]43C)[C@@H]12, the viability [1] was 91.3%, the IC50 [2] was 39.3 µM and the viability [3] was 90.1%. It also gave an IC50 (RAW264.7 [4]) of 39.2 µM.

With C=C(C)[C@@H]1CC[C@]2(C)CC[C@]3(C)[C@H](CC[C@@H]4[C@@]5(C)CCC(=S)C(C)(C)[C@@H]5CC[C@]43C)[C@@H]12 the viability [1] was 94.3%, the IC50 [2] was 36.3 µM and the viability [3] was 91.9%. The IC50 (RAW264.7 [4]) was 36.2 µM.

C=C(C)[C@@H]1CC[C@]2(C)CC[C@]3(C)[C@H](CC[C@@H]4[C@@]5(C)Cc6c([nH]c7ccccc67)C(C)(C)[C@@H]5CC[C@]43C)[C@@H]12 showed a viability [1] of 91.8%, an IC50 [2] of 31.7 µM and a viability [3] of 90.3%. The IC50 (RAW264.7 [4]) was 31.7 µM.

C=C(C)[C@@H]1CC[C@]2(C)CC[C@]3(C)[C@H](CC[C@@H]4[C@@]5(C)Cc6c([nH]c7ccc(C)cc67)C(C)(C)[C@@H]5CC[C@]43C)[C@@H]12 gave a viability [1] of 89.3%, an IC50 [2] of 28.6 µM and a viability [3] of 87%. The IC50 (RAW264.7 [4]) was 27.8 µM.

In the case of C=C(C)[C@@H]1CC[C@]2(C)CC[C@]3(C)[C@H](CC[C@@H]4[C@@]5(C)Cc6c([nH]c7c(C)ccc(C)c67)C(C)(C)[C@@H]5CC[C@]43C)[C@@H]12, the inhibition at 20 µg/mL (RAW264.7 [5]) is reported as 32.8%, the inhibition at 20 µg/mL [6] is reported as 31.1% and the viability [1] is reported as 93.2%. The inhibition at 20 µg/mL [7] was 17.2%, the IC50 [2] was 23.2 µM and the viability [3] was 91.5%. It also gave an IC50 (RAW264.7 [4]) of 25.9 µM and an inhibition at 20 µg/mL (RAW264.7 [8]) of 22.8%.

In the case of C=C(C)[C@@H]1CC[C@]2(C)CC[C@]3(C)[C@H](CC[C@@H]4[C@@]5(C)Cc6c([nH]c7c(CC)cccc67)C(C)(C)[C@@H]5CC[C@]43C)[C@@H]12, the inhibition at 20 µg/mL (RAW264.7 [5]) is reported as 39.1%, the inhibition at 20 µg/mL [6] is reported as 29.4% and the viability [1] is reported as 91.5%. The inhibition at 20 µg/mL [7] was 10.1%, the IC50 [2] was 28.6 µM and the viability [3] was 91.7%. For the same compound, the IC50 (RAW264.7 [4]) was 30.6 µM and the inhibition at 20 µg/mL (RAW264.7 [8]) was 11.4%.

C=C(C)[C@@H]1CC[C@]2(C)CC[C@]3(C)[C@H](CC[C@@H]4[C@@]5(C)Cc6c([nH]c7ccc(F)cc67)C(C)(C)[C@@H]5CC[C@]43C)[C@@H]12 showed a viability [1] of 95.2%, an IC50 [2] of 41.7 µM and a viability [3] of 92.1%. The IC50 (RAW264.7 [4]) was 41.7 µM.

C=C(C)[C@@H]1CC[C@]2(C)CC[C@]3(C)[C@H](CC[C@@H]4[C@@]5(C)Cc6c([nH]c7ccc(Cl)cc67)C(C)(C)[C@@H]5CC[C@]43C)[C@@H]12 gave a viability [1] of 93.3%, an IC50 [2] of 33.2 µM and a viability [3] of 92.7%. It also gave an IC50 (RAW264.7 [4]) of 35.6 µM.

In the case of C=C(C)[C@@H]1CC[C@]2(C)CC[C@]3(C)[C@H](CC[C@@H]4[C@@]5(C)Cc6c([nH]c7ccc(Br)cc67)C(C)(C)[C@@H]5CC[C@]43C)[C@@H]12, the inhibition at 20 µg/mL (RAW264.7 [5]) is reported as 39.2%, the inhibition at 20 µg/mL [6] is reported as 31.5% and the viability [1] is reported as 91.4%. The inhibition at 20 µg/mL [7] was 16.2%, the IC50 [2] was 18.4 µM and the viability [3] was 90.8%. For the same compound, the IC50 (RAW264.7 [4]) was 23.9 µM and the inhibition at 20 µg/mL (RAW264.7 [8]) was 19.7%.

C=C(C)[C@@H]1CC[C@]2(C)CC[C@]3(C)[C@H](CC[C@@H]4[C@@]5(C)Cc6c([nH]c7ccc(I)cc67)C(C)(C)[C@@H]5CC[C@]43C)[C@@H]12 gave an inhibition at 20 µg/mL (RAW264.7 [5]) of 42.3%, an inhibition at 20 µg/mL [6] of 37% and a viability [1] of 95.2%. It also gave an inhibition at 20 µg/mL [7] of 17.3%, an IC50 [2] of 25.2 µM and a viability [3] of 93.3%. The IC50 (RAW264.7 [4]) was 22.6 µM and the inhibition at 20 µg/mL (RAW264.7 [8]) was 22.9%.

For C=C(C)[C@@H]1CC[C@]2(C)CC[C@]3(C)[C@H](CC[C@@H]4[C@@]5(C)Cc6nccnc6C(C)(C)[C@@H]5CC[C@]43C)[C@@H]12, the viability [1] was 95.2%, the IC50 [2] was 32.4 µM and the viability [3] was 93.3%. For the same compound, the IC50 (RAW264.7 [4]) was 32.4 µM.

In the case of C=C(C)[C@@H]1CC[C@]2(C)CC[C@]3(C)[C@H](CC[C@@H]4[C@@]5(C)CC[C@H](OC(C)=O)C(C)(C)[C@@H]5CC[C@]43C)C12 (single isomer, unassigned) [LUPENYL ACETATE], the viability [1] is reported as 80.3%, the IC50 [2] is reported as 33.2 µM and the viability [3] is reported as 83.5%. The IC50 (RAW264.7 [4]) was 36.7 µM.

In the case of COc1cc(/C=C/C(=O)CC(=O)/C=C/c2ccc(O)c(OC)c2)ccc1O [CURCUMIN], the IC50 [2] is reported as 18.5 µM and the IC50 (RAW264.7 [4]) is reported as 11 µM.

Work on COC(=O)[C@@H](N)CCCNC(=N)N[N+](=O)[O-] [L-NAME] yielded an IC50 [2] of 73.2 µM and an IC50 (RAW264.7 [4]) of 69.2 µM.

For C=C(C)[C@@H]1CC[C@]2(C)CC[C@]3(C)[C@H](CC[C@@H]4[C@@]5(C)CCC(=O)C(C)(C)[C@@H]5CC[C@]43C)[C@@H]12 [LUPENONE], the viability [1] was 89.6%, the IC50 [2] was 38.8 µM and the viability [3] was 87.7%. It also gave an IC50 (RAW264.7 [4]) of 38.5 µM.

Compound C=C(C)[C@@H]1CC[C@]2(C)CC[C@]3(C)[C@H](CC[C@@H]4[C@@]5(C)CC[C@H](O)C(C)(C)[C@@H]5CC[C@]43C)[C@@H]12 [LUPEOL] has a viability [1] of 87.3%, an IC50 [2] of 34.5 µM and a viability [3] of 88.3%. The IC50 (RAW264.7 [4]) was 37.3 µM.
